The record followed here is ChEMBL document CHEMBL1134268, “Synthesis and biological evaluation of tropane-like 1-[2-[bis(4-fluorophenyl)methoxy]ethyl]-4-(3-phenylpropyl)piperazine (GBR 12909) analogues” (J Med Chem, 2001).

Assay [1] is filed under the species Rattus norvegicus. Briefly: Inhibition of 5-HT reuptake from whole rat brain minus cerebellum using [3H]5-HT.
Assay [2] concerns the target Sodium-dependent dopamine transporter (Rattus norvegicus, UniProt P23977). Briefly: Binding affinity against Dopamine transporter using [125]RTI-55.
The species named for assay [3] is Rattus norvegicus. Briefly: Inhibition of Dopamine reuptake from rat caudate using [3H]DA. The format is functional. In a few lines: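 Rat caudate synaptosomes were prepared by homogenization in ice-cold 10% sucrose, and the 1000g supernatant was used. Incubation was with 2 nM [3H]DA (final) in Krebs-phosphate buffer pH 7.4 containing ascorbic acid (1 mg/mL) and pargyline (50 μM), for 20 min at 25 °C. Nonspecific uptake was defined with 1 μM of a DAT inhibitor. Filtration was followed by counting of retained tritium.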

Assay [4] concerns the target Sodium-dependent serotonin transporter (Rattus norvegicus, UniProt P31652). The experiment in a line: Binding affinity against serotonin transporter using [125]RTI-55.
For assay [5], the target named is T1, Muscarinic acetylcholine receptor M1 (Rattus norvegicus, UniProt P08482).
T1 sequence (P08482 whole entry): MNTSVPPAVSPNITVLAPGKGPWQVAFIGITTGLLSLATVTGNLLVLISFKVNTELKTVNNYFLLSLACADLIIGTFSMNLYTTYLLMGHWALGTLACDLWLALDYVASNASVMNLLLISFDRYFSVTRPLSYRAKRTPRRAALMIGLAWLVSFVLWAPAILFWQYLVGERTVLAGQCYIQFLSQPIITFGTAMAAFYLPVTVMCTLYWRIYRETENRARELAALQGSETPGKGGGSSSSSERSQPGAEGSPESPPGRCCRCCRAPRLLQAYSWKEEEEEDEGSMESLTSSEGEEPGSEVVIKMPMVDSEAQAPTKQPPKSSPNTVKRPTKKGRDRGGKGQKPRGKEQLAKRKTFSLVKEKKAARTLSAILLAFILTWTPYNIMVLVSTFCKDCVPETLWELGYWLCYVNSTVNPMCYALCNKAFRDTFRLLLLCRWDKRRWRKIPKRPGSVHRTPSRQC
Briefly: Binding affinity against Muscarinic receptor from rat brain membranes using [3H]pirenzepine. The method, boiled down:
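Male Sprague-Dawley rat brain P2 membranes (without cerebellum and brainstem), 300 μg protein, with 5 nM [3H]pirenzepine and 5 mM MgCl2 in 50 mM Tris-HCl pH 7.4, for 60 min at 37 °C. Nonspecific binding was defined with 10 μM QNB. Nine ligand concentrations (1 nM-10 μM or 10 nM-100 μM) were tested.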

For assay [6], the target named is Monoamine transporters; serotonin & dopamine (Rattus norvegicus) (UniProt P31652+P23977). Briefly: Ratio of binding affinity against Dopamine to that of serotonin transporter. It counts as protein assay.

Molecules are shown by their SMILES.

Sequence of Sodium-dependent serotonin transporter (P31652 whole entry): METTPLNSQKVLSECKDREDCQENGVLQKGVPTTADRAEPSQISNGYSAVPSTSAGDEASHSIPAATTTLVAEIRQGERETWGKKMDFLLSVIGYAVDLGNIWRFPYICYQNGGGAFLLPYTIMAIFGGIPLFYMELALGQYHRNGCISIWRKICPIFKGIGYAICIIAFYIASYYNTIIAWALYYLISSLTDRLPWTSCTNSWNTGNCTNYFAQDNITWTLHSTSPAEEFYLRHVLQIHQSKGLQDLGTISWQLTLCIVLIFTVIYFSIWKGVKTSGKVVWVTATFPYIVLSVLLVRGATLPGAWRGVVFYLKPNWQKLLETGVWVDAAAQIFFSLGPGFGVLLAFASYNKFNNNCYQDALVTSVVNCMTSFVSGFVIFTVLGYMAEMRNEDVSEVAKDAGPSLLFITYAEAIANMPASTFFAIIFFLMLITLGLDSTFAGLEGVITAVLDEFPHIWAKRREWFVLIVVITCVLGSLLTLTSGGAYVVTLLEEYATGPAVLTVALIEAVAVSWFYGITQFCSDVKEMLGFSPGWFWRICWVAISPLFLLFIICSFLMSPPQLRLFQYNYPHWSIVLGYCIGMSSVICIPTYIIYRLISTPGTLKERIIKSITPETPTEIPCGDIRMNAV
Sequence of Sodium-dependent dopamine transporter (P23977 whole entry): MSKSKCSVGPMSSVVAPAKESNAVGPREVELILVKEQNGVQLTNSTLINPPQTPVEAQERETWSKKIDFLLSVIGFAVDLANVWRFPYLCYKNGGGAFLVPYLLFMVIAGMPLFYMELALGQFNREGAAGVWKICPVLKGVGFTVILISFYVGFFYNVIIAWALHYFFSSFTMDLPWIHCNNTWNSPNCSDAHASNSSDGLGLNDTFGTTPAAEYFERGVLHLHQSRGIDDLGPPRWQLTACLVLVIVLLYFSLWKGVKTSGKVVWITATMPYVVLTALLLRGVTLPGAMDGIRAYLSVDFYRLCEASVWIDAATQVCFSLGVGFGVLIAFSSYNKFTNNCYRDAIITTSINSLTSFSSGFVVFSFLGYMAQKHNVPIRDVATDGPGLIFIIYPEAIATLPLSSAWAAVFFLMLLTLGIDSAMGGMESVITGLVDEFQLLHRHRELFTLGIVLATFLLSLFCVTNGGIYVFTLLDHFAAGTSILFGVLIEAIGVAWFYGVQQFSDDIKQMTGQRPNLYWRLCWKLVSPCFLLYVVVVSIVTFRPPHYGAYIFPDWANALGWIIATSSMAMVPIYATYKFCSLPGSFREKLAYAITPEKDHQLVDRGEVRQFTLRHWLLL
Sequence of Monoamine transporters; serotonin & dopamine (Rattus norvegicus) (P23977 whole entry, looked up): as the sequence (P23977 whole entry) above
Sequence of Monoamine transporters; serotonin & dopamine (Rattus norvegicus) (P31652 whole entry, looked up): as the sequence (P31652 whole entry) above

For the molecule `CN1C2CCC1CC(=CC(=O)NC(c1ccccc1)c1ccccc1)C2`, the Ki – broadly, a dissociation constant, usually derived from enzyme kinetics or from competition with a known ligand – in the assay listed under Rattus norvegicus [1] was determined as 60000 nM; in assay [2], 2300 nM; in the assay listed under Rattus norvegicus [3], 880 nM; in assay [4] it was 78000 nM; in assay [5] it was 1700 nM. Also, the Ratio in assay [6] was determined as 34.
For `CN1[C@@H]2CC[C@H]1C[C@@H](CCNC(c1ccc(F)cc1)c1ccc(F)cc1)C2`, the Ki in the assay listed under Rattus norvegicus [1] was 7100 nM; in the assay listed under Rattus norvegicus [3], 160 nM; in assay [4], 30000 nM; in assay [5], 630 nM. The Ratio in assay [6] was 111.
Take `c1ccc(CCCN2CCN(CCOC(c3ccccc3)c3ccccc3)CC2)cc1`: the Ki in the assay filed under Rattus norvegicus [1] stood at 290 nM; in the assay filed under Rattus norvegicus [3], 3.7 nM.
Take `CN1C2CCC1CC(CC(=O)NC(c1ccc(F)cc1)c1ccc(F)cc1)C2` (stereo not drawn): the Ki in the assay listed under Rattus norvegicus [1] was 60000 nM; in assay [2], 3400 nM; in the assay listed under Rattus norvegicus [3], 1800 nM; in assay [4] it was 69000 nM; in assay [5] it was 1200 nM. The Ratio in assay [6] came to 20.
For the molecule `CN1C2CCC1CC(CCNC(c1ccccc1)c1ccccc1)C2` (stereo not drawn), the Ki in the assay filed under Rattus norvegicus [1] amounted to 14000 nM; in assay [2], 3800 nM; in the assay filed under Rattus norvegicus [3], 1100 nM; in assay [4] it was 43000 nM; in assay [5], 340 nM. In addition, the Ratio in assay [6] amounted to 11.
With `Fc1ccc(C(OCCN2CCN(CCCc3ccccc3)CC2)c2ccc(F)cc2)cc1` [VANOXERINE], the Ki came out at 73 nM in the assay filed under Rattus norvegicus [1] and 4.3 nM in the assay filed under Rattus norvegicus [3].
Take `CN1C2CCC1CC(CCOC(c1ccc(F)cc1)c1ccc(F)cc1)C2` (stereo not drawn): the Ki in assay [2] is 52000 nM; in the assay listed under Rattus norvegicus [3], 80 nM; in assay [4], 4100 nM; in assay [5], 130 nM. In addition, the Ratio in assay [6] turned out to be 79.
`CN1[C@@H]2CC[C@H]1C[C@@H](CC(=O)NC(c1ccccc1)c1ccccc1)C2`: the Ki in the assay listed under Rattus norvegicus [1] was 100000 nM; in assay [2] it was 30000 nM; in the assay listed under Rattus norvegicus [3], 7900 nM; in assay [4] it was 120000 nM; in assay [5], 1200 nM. Moreover, the Ratio in assay [6] was determined as 4.
On to `CN1C2CCC1CC(=CCOC(c1ccc(F)cc1)c1ccc(F)cc1)C2`, for which the Ki was determined as 5000 nM in the assay listed under Rattus norvegicus [1]; 19000 nM in assay [2]; 35 nM in the assay filed under Rattus norvegicus [3]; 3600 nM in assay [4]; 200 nM in assay [5]. For the same molecule, the Ratio in assay [6] was 189.
Regarding `Fc1ccc(C(OCC[C@H]2C[C@H]3CC[C@@H](C2)N3CCCc2ccccc2)c2ccc(F)cc2)cc1`, the Ki in the assay filed under Rattus norvegicus [1] is 430 nM; in assay [2], 19000 nM; in the assay filed under Rattus norvegicus [3] it was 78 nM; in assay [4], 79 nM; in assay [5], 170 nM. The Ratio in assay [6] amounted to 4.
For the molecule `CN1C2CCC1CC(=CC(=O)NC(c1ccc(F)cc1)c1ccc(F)cc1)C2`, the Ki in the assay filed under Rattus norvegicus [1] was 17000 nM; in the assay listed under Rattus norvegicus [3], 240 nM; in assay [4], 19000 nM; in assay [5], 2500 nM. The Ratio in assay [6] came to 38.
Regarding `CN1[C@@H]2CC[C@H]1C[C@@H](CCOC(c1ccccc1)c1ccccc1)C2`, the Ki amounted to 12000 nM in the assay filed under Rattus norvegicus [1], 260 nM in the assay listed under Rattus norvegicus [3], 15000 nM in assay [4] and 56 nM in assay [5]. Further, the Ratio in assay [6] stood at 54.
`CN1[C@@H]2CC[C@H]1C[C@@H](OC(c1ccccc1)c1ccccc1)C2` [BENZTROPINE]: the Ki amounted to 18500 nM in the assay filed under Rattus norvegicus [1] and 130 nM in the assay filed under Rattus norvegicus [3].
With `c1ccc(CCCN2[C@@H]3CC[C@H]2C[C@@H](CCOC(c2ccccc2)c2ccccc2)C3)cc1`, the Ki was 570 nM in the assay filed under Rattus norvegicus [1]; 28000 nM in assay [2]; 120 nM in the assay filed under Rattus norvegicus [3]; 170 nM in assay [4]; 78 nM in assay [5]. Also, the Ratio in assay [6] worked out at 6.
On to `CN1C2CCC1CC(=CCOC(c1ccccc1)c1ccccc1)C2`, for which the Ki in the assay filed under Rattus norvegicus [1] came out at 8100 nM; in the assay listed under Rattus norvegicus [3], 190 nM; in assay [4] it was 8300 nM; in assay [5], 94 nM. In assay [6], the Ratio was 64.
